Where a SMILES comes first, the peptide text is derived from it. [ ]: non-standard residue; d: D form. dDap = NC[C@@H](N)C(=O)O; Dap = NC[C@H](N)C(=O)O
Key:
[1] = Inhibition of alpha-dicarbonyls-induced advanced glycation end product formation assessed as protection against MG-induced loss of bovine pancreatic RNaseA enzyme activity after 48 hrs […]; type: physicochemical; design: concentration or dose not given beside the values; details: cattle
Procedure, shortened: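 RNase A was pre-incubated with equimolar MG ± scavenger at 37 °C, pH 7.4. The glycated enzyme (10 µg/mL) was added to a methylene blue–yeast RNA solution (600 µg/mL RNA working concentration), and remaining activity was compared with control.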

[2] = Inhibition of alpha-dicarbonyls-induced advanced glycation end product formation assessed as protection against 100 eq. MG-induced insulin degradation at 3.75 mM after 24 hrs by RP-HPLC; design: scale not given: the % may be the effect or the level left; details: 3750 µM
[3] = Cytotoxicity in human EAhy926 cells assessed as viable cells at 1 mM after 48 hrs by MTT assay
[4] = Cytoprotective activity against MG-induced cytotoxicity in human EAhy926 cells assessed as viable cells at 1 mM after 48 hrs by MTT assay; details: EA.hy 926
[5] = Inhibition of alpha-dicarbonyls-induced advanced glycation end product formation assessed as protection against 5 eq. MG-induced insulin degradation at 3.75 mM after 24 hrs by RP-HPLC; type: physicochemical; design: scale not given: the % may be the effect or the level left; details: 3750 µM
Procedure, shortened: (§1)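 Human insulin (34 µM) was incubated in 10 mM phosphate pH 7.4 with 0.1 M NaCl at 37 °C with MG, ± scavenger at 1.1 mol equiv relative to MG. The standard condition was MG 3.4 mM (100 equiv) with scavenger 3.75 mM for 24 h. Remaining intact insulin was quantified by C18 RP-HPLC (TFA water/acetonitrile gradient) against the insulin-alone control.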

[6] = Inhibition of alpha-dicarbonyls-induced advanced glycation end product formation assessed as protection against MG-induced insulin degradation at 3.75 mM after 2 days by RP-HPLC; type: physicochemical; design: scale not given: the % may be the effect or the level left; details: 48 h, 3750 µM; procedure, shortened: as §1
[7] = Inhibition of alpha-dicarbonyls-induced advanced glycation end product formation assessed as protection against MG-induced insulin degradation at 3.75 mM after 5 days by RP-HPLC; type: physicochemical; design: scale not given: the % may be the effect or the level left; details: 120 h, 3750 µM; procedure, shortened: as §1
[8] = Inhibition of alpha-dicarbonyls-induced advanced glycation end product formation assessed as protection against MG-induced insulin degradation at 3.75 mM after 7 days by RP-HPLC; type: physicochemical; design: scale not given: the % may be the effect or the level left; details: 168 h, 3750 µM; procedure, shortened: as §1
[9] = Inhibition of alpha-dicarbonyls-induced advanced glycation end product formation assessed as protection against 10 eq. MG-induced insulin degradation at 3.75 mM after 24 hrs by RP-HPLC; type: physicochemical; design: scale not given: the % may be the effect or the level left; details: 3750 µM; procedure, shortened: as §1
[10] = Inhibition of alpha-dicarbonyls-induced advanced glycation end product formation assessed as protection against 100 eq. MG-induced insulin degradation at 3.75 mM after 24 hrs by RP-HPLC; type: physicochemical; design: scale not given: the % may be the effect or the level left; details: 3750 µM; procedure, shortened: as §1
[11] = Inhibition of alpha-dicarbonyls-induced advanced glycation end product formation assessed as protection against MG-induced bovine pancreatic RNaseA degradation after 48 hrs by SDS-PAGE; type: physicochemical; details: cattle
Procedure, shortened: (§2)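 Protein stock (10–15 mg/mL in phosphate buffer) was incubated with MG ± scavenger at 37 °C, pH 7.4, for 48 h, then stored at −20 °C until SDS–PAGE. For RNase A, MG was equimolar to protein and scavenger was 1.1 mol per mol MG.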

[12] = Inhibition of alpha-dicarbonyls-induced advanced glycation end product formation assessed as protection against MG-induced chicken lysozyme degradation after 48 hrs by SDS-PAGE; type: physicochemical; procedure, shortened: as §2
[13] = Inhibition of alpha-dicarbonyls-induced advanced glycation end product formation assessed as protection against MG-induced human glyoxalase1 degradation after 24 hrs by […]; type: physicochemical
Procedure, shortened: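 Human glyoxalase I was incubated with MG (protein/MG 1/1) ± scavenger (1.1 or 2.2 equiv) at 37 °C, pH 7.4, for 24 h, then stored at −20 °C. Mobility shift was analysed by non-denaturing PAGE.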

[14] = Inhibition of alpha-dicarbonyls-induced advanced glycation end product formation assessed as protection against MG-induced loss of human glyoxalase1 enzyme activity after 48 hrs […]; type: physicochemical; design: scale not given: the % may be the effect or the level left; details: 24 h; in the assay text read “24 hrs” for “48 hrs”
Procedure, shortened: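 Human glyoxalase I was pre-incubated with equimolar MG ± scavenger. Substrate hemithioacetal was formed from 2 mM MG and 2 mM reduced glutathione in 50 mM sodium phosphate pH 6.6 (20 min, 37 °C; ~600 µM) and equilibrated 15 min. Enzyme was then added, and S-D-lactoylglutathione formation was followed at 240 nm. One unit = 1 µmol per min.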

[15] = Mutagenic activity in Salmonella Typhimurium at 0.1 to 10 uM after 60 hrs by Ames test in absence of human S9 fraction; type: toxicity; details: salmonella enterica subsp. enterica serovar typhimurium, s9, 60 h
Procedure, shortened: (§3)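 Ames assay used a mix of S. typhimurium TA7001–TA7006 and, separately, TA98. Test substance (10, 1, 0.1 µM; alone or with MG; MG alone 10 µM) was incubated ± human liver S9 at 37 °C for 90 min, then in indicator medium for 60 h. Positive controls were 2-aminoanthracene, 4-nitroquinoline N-oxide and 2-nitrofluorene; solvent was the negative control. Duplicate experiments, 48 wells per point.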

[16] = Mutagenic activity in Salmonella Typhimurium at 0.1 to 10 uM after 60 hrs by Ames test in presence of human S9 fraction; type: toxicity; details: salmonella enterica subsp. enterica serovar typhimurium, s9, 60 h; procedure, shortened: as §3
[17] = Mutagenic activity in Salmonella Typhimurium TA98 at 0.1 to 10 uM after 60 hrs by Ames test in presence of human S9 fraction; type: toxicity; details: salmonella enterica subsp. enterica serovar typhimurium, s9, 60 h; procedure, shortened: as §3
[18] = Mutagenic activity in Salmonella Typhimurium at 0.1 to 10 uM after 60 hrs by Ames test in absence of human S9 fraction and in presence of MG; type: toxicity; details: salmonella enterica subsp. enterica serovar typhimurium, s9, 60 h; procedure, shortened: as §3
[19] = Mutagenic activity in Salmonella Typhimurium TA98 at 0.1 to 10 uM after 60 hrs by Ames test in absence of human S9 fraction and in presence of MG; type: toxicity; details: salmonella enterica subsp. enterica serovar typhimurium, s9, 60 h; procedure, shortened: as §3
[20] = Mutagenic activity in Salmonella Typhimurium TA98 at 0.1 to 10 uM after 60 hrs by Ames test in presence of human S9 fraction and MG; type: toxicity; details: salmonella enterica subsp. enterica serovar typhimurium, s9, 60 h; procedure, shortened: as §3
[21] = Mutagenic activity in Salmonella Typhimurium at 51.7 uM after 60 hrs by Ames test in presence of human S9 fraction; details: salmonella enterica subsp. enterica serovar typhimurium, s9, 60 h
[22] = Mutagenic activity in Salmonella Typhimurium TA98 at 51.7 uM after 60 hrs by Ames test in presence of human S9 fraction; details: salmonella enterica subsp. enterica serovar typhimurium, s9, 60 h

Structure (SMILES) | Activity [2] [%] | viability at 1000 µM [3] [%] | viability at 1000 µM [4] [%] | other results
NC[C@@H](N)C(=O)N[C@H](Cc1ccccc1)C(=O)O | 66 |  |  | Activity [1]: 70%
NC[C@H](N)C(=O)NCCC(=O)O | 69 |  |  | 
NCCCC[C@H](NC(=O)[C@H](N)CN)C(=O)O |  | 81 | 43 | 
NC[C@@H](N)C(=O)N[C@@H](Cc1ccc(C(F)(F)F)cc1)C(=O)O | 74 |  |  | 
CCCC[C@H](NC(=O)[C@@H](N)CN)C(=O)O |  | 94 | 74 | 
CC(C)C[C@@H](NC(=O)[C@@H](N)CN)C(=O)O |  | 87 | 71 | 
NC[C@H](N)C(=O)N[C@@H](Cc1ccccc1)C(=O)O |  | 78 | 67 | 
CC(C)C[C@H](NC(=O)[C@H](N)CN)C(=O)O | 83 |  |  | Activity [5]: 90%; Activity [6]: 88%; Activity [7]: 85%; Activity [8]: 88%; Activity [9]: 90%; Activity [10]: 83%
CCCC[C@H](NC(=O)[C@H](N)CN)C(=O)O | 91 |  |  | 
CC(C)C[C@H](NC(=O)[C@@H](N)CN)C(=O)O | 87 | 78 | 69 | Activity [11]: Active; Activity [12]: Active; Activity [13]: Active; Activity [1]: 94%; Activity [14]: 96%; Activity [15]: Non-toxic; Activity [16]: Non-toxic; Activity [17]: Non-toxic; Activity [18]: Non-toxic; Activity [19]: Non-toxic; Activity [20]: Non-toxic
NCC(N)C(=O)O (stereo not given) | 98 |  |  | Activity [1]: 20%
NC[C@@H](N)C(=O)N[C@H](CC(=O)O)C(=O)O | 61 |  |  | 
CC(C)C[C@@H](NC(=O)[C@H](N)CN)C(=O)O | 84 |  |  | 
NC[C@H](N)C(=O)NCC(=O)O (H-[Dap]-Gly-OH) | 67 | 57 | 54 | Activity [1]: 86%
CC[C@H](C)[C@H](NC(=O)[C@@H](N)CN)C(=O)O (H-[Dap]-Ile-OH) | 75 | 86 | 79 | Activity [1]: 91%
NC[C@H](N)C(=O)N1CCC[C@H]1C(=O)O (H-[Dap]-Pro-OH) | 77 |  |  | 

Structure (SMILES) | Activity [2] [%] | viability at 1000 µM [3] [%] | viability at 1000 µM [4] [%] | other results
CC(C)[C@H](NC(=O)[C@@H](N)CN)C(=O)O (H-[Dap]-Val-OH) | 71 | 96 | 93 | Activity [11]: Active; Activity [12]: Active; Activity [1]: 91%
C[C@@H](NC(=O)[C@H](N)CN)C(=O)O (H-[dDap]-[dA]-OH) | 71 | 72 | 71 | Activity [1]: 87%
NC[C@@H](N)C(=O)NC(Cc1ccc(F)cc1)C(=O)O (mixture of isomers) | 53 |  |  | 
NCCC(N)C(=O)O (racemic) | 40 |  |  | 
CC(C)(S)C(N)C(=O)O (racemic) [DL-PENICILLAMINE] | 69 | 86 | 61 | 
CCCCCCCCCCCCCCCCOC(=O)[C@H](CC(C)C)NC(=O)C(N)CN (single isomer, unassigned) | 74 | 23 | 33 | 
NCC(N)C(=O)O (single isomer, unassigned) [DIAMINOPROPANOIC ACID] |  | 81 | 67 | 
Nc1ccc2cc3ccccc3cc2c1 [2-AMINOANTHRACENE] |  |  |  | Activity [21]: Toxic; Activity [22]: Toxic
N=C(N)NCCC[C@H](N)C(=O)O [ARGININE] | 18 |  |  | 
NCCC(=O)N[C@@H](Cc1cnc[nH]1)C(=O)O [CARNOSINE] | 0 | 97 | 54 | 
N[C@@H](CS)C(=O)O [CYSTEINE] | 69 |  |  | 
NCCCC[C@H](N)C(=O)O [LYSINE] | 0 |  |  | 
CN(C)C(=N)N=C(N)N [METFORMIN] | 11 | 84 | 53 | 
N=C(N)NN [PIMAGEDINE] | 85 | 94 | 75 | Activity [1]: 70%
Cc1ncc(CO)c(CN)c1O [PYRIDOXAMINE] | 14 | 92 | 32 | 
